# Reference: ChEMBL document CHEMBL3112482, “Nonclassical antifolates, part 5. Benzodiazepine analogs as a new class of DHFR inhibitors: synthesis, antitumor testing and molecular modeling study” (Eur J Med Chem, 2014)
# Key:
# Type in all cases: functional
# U-251 = test: Growth inhibition of human U251 cells at 10 uM after 48 hrs; details: U-251, 48 h, read-out: GI
# In short: (§1)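 NCI 60-cell-line disease-oriented human tumor panel, single-dose primary screen at 10 µM. Data given as mean-graph percent growth of treated cells, reported as percent growth inhibition (GI %).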
# [1] = Cytotoxicity against human renal cancer cells at 10 uM after 48 hrs; details: Cancer cell lines
# [2] = Cytotoxicity against human colon cancer cells at 10 uM after 48 hrs; details: Cancer cell lines; for CC50: read-out: LC50 (the source's name)
# In short: (§2)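 Single-dose primary screen in the NCI 60 human tumour cell line panel, run at the NCI facility. The panel covers nine subpanels: leukaemia, non-small cell lung, colon, CNS, melanoma, ovarian, renal, prostate and breast. Read-out was percent growth of treated cells, shown as a mean graph and reported as percent growth inhibition.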
# [3] = Growth inhibition of human SF539 cells at 10 uM after 48 hrs; details: SF-539, 48 h, read-out: GI; in short: as §1
# A549 = test: Growth inhibition of human A549 cells at 10 uM after 48 hrs; details: A549, 48 h, read-out: GI; in short: as §2
# NCI-H226 = test: Growth inhibition of human NCI-H226 cells at 10 uM after 48 hrs; details: NCI-H226, 48 h, read-out: GI; in short: as §2
# SK-MEL-5 = test: Growth inhibition of human SK-MEL-5 cells at 10 uM after 48 hrs; details: SK-MEL-5, 48 h, read-out: GI; in short: as §1
# SN12C = test: Growth inhibition of human SN12C cells at 10 uM after 48 hrs; details: read-out: GI; in short: as §1
# SR = test: Growth inhibition of human SR cells at 10 uM after 48 hrs; details: read-out: GI; in short: as §1
# [4] = Growth inhibition of human OVCAR4 cells at 10 uM after 48 hrs; details: OVCAR-4, 48 h, read-out: GI; in short: as §2
# [5] = Growth inhibition of human OVCAR5 cells at 10 uM after 48 hrs; details: OVCAR-5, 48 h, read-out: GI; in short: as §2
# SK-OV-3 = test: Growth inhibition of human SKOV3 cells at 10 uM after 48 hrs; details: SK-OV-3, 48 h, read-out: GI; in short: as §1
# SNB-19 = test: Growth inhibition of human SNB19 cells at 10 uM after 48 hrs; details: SNB-19, 48 h, read-out: GI; in short: as §1
# MCF7 = test: Growth inhibition of human MCF7 cells at 10 uM after 48 hrs; details: MCF7, 48 h, read-out: GI; in short: as §2
# PC-3 = test: Growth inhibition of human PC3 cells at 10 uM after 48 hrs; details: PC-3, 48 h, read-out: GI; in short: as §2
# SNB-75 = test: Growth inhibition of human SNB75 cells at 10 uM after 48 hrs; details: SNB-75, 48 h, read-out: GI; in short: as §1
# SK-MEL-28 = test: Growth inhibition of human SK-MEL-28 cells at 10 uM after 48 hrs; details: SK-MEL-28, 48 h, read-out: GI; in short: as §1
# [6] = Growth inhibition of human EKVX cells at 10 uM after 48 hrs; details: read-out: GI; in short: as §2
# MDA-MB-231 = test: Growth inhibition of human MDA-MB-231 cells at 10 uM after 48 hrs; details: MDA-MB-231, 48 h, read-out: GI; in short: as §2
# [7] = Growth inhibition of human Hs 578T cells at 10 uM after 48 hrs; details: read-out: GI; in short: as §2
# TK-10 = test: Growth inhibition of human TK10 cells at 10 uM after 48 hrs; details: TK-10, 48 h, read-out: GI; in short: as §1
# HOP-62 = test: Growth inhibition of human HOP62 cells at 10 uM after 48 hrs; details: HOP-62, 48 h, read-out: GI; in short: as §2
# [8] = Cytotoxicity against human CNS cancer cells at 10 uM after 48 hrs; details: Cancer cell lines; for CC50: read-out: LC50 (the source's name)
# Malme-3M = test: Growth inhibition of human MALME-3M cells at 10 uM after 48 hrs; details: read-out: GI; in short: as §2
# [9] = Cytotoxicity against human prostate cancer cells at 10 uM after 48 hrs; details: Cancer cell lines
# [10] = Growth inhibition of human NCI-ADR-RES cells at 10 uM after 48 hrs; details: read-out: GI; in short: as §2
# [11] = Growth inhibition of human UO31 cells at 10 uM after 48 hrs; details: UO-31, 48 h, read-out: GI; in short: as §1
# SF-268 = test: Growth inhibition of human SF268 cells at 10 uM after 48 hrs; details: SF-268, 48 h, read-out: GI; in short: as §1
# [12] = Cytotoxicity against human non-small cell lung cancer cells at 10 uM after 48 hrs; details: Cancer cell lines; for CC50: read-out: LC50 (the source's name); in short: as §2
# K562 = test: Growth inhibition of human K562 cells at 10 uM after 48 hrs; details: K562, 48 h, read-out: GI; in short: as §2
# T47D = test: Growth inhibition of human T47D cells at 10 uM after 48 hrs; details: read-out: GI; in short: as §1
# A498 = test: Growth inhibition of human A498 cells at 10 uM after 48 hrs; details: A498, 48 h, read-out: GI; in short: as §2
# NCI-H322M = test: Growth inhibition of human NCI-H322M cells at 10 uM after 48 hrs; details: read-out: GI; in short: as §2
# ACHN = test: Growth inhibition of human ACHN cells at 10 uM after 48 hrs; details: read-out: GI; in short: as §2
# [13] = Growth inhibition of human RXF393 cells at 10 uM after 48 hrs; details: RXF 393, 48 h, read-out: GI; in short: as §2
# DU-145 = test: Growth inhibition of human DU145 cells at 10 uM after 48 hrs; details: DU-145, 48 h, read-out: GI; in short: as §2
# NCI-H23 = test: Growth inhibition of human NCI-H23 cells at 10 uM after 48 hrs; details: NCI-H23, 48 h, read-out: GI; in short: as §2
# OVCAR-3 = test: Growth inhibition of human OVCAR3 cells at 10 uM after 48 hrs; details: OVCAR-3, 48 h, read-out: GI; in short: as §2
compound,measurement,setting,value
COc1cc(/C=C2\CCCc3c2nc(C)nc3-c2cc(OC)c(OC)c(OC)c2)cc(OC)c1OC,inhibition of growth at 10 µM,U-251,90.2%
same,CC50,[1],> 100 µM
same,GI50,[1],2.2 µM
same,TGI,[1],42 µM
same,GI50,[2],0.9 µM
same,TGI,[2],67.3 µM
same,CC50,[2],76.2 µM
same,inhibition of growth at 10 µM,[3],86.5%
same,inhibition of growth at 10 µM,A549,83.8%
same,inhibition of growth at 10 µM,NCI-H226,62.4%
same,inhibition of growth at 10 µM,SK-MEL-5,80.9%
same,inhibition of growth at 10 µM,SN12C,89.2%
same,inhibition of growth at 10 µM,SR,< 30%
same,inhibition of growth at 10 µM,[4],57.8%
same,inhibition of growth at 10 µM,[5],89.2%
same,inhibition of growth at 10 µM,SK-OV-3,56.1%
same,inhibition of growth at 10 µM,SNB-19,38.8%
same,inhibition of growth at 10 µM,MCF7,77%
same,inhibition of growth at 10 µM,PC-3,57.4%
same,inhibition of growth at 10 µM,SNB-75,78.1%
same,inhibition of growth at 10 µM,SK-MEL-28,68.1%
same,inhibition of growth at 10 µM,[6],< 30%
same,inhibition of growth at 10 µM,MDA-MB-231,86.9%
same,inhibition of growth at 10 µM,[7],51.4%
same,inhibition of growth at 10 µM,TK-10,55.5%
same,inhibition of growth at 10 µM,HOP-62,78%
same,GI50,[8],34.5 µM
same,TGI,[8],> 100 µM
same,CC50,[8],> 100 µM
same,inhibition of growth at 10 µM,Malme-3M,69.8%
same,GI50,[9],1.8 µM
same,LC50,[9],> 100 µM
same,TGI,[9],> 100 µM
same,inhibition of growth at 10 µM,[10],85.6%
same,inhibition of growth at 10 µM,[11],48.9%
same,inhibition of growth at 10 µM,SF-268,78.8%
same,GI50,[12],2.7 µM
same,TGI,[12],> 100 µM
same,CC50,[12],> 100 µM
same,inhibition of growth at 10 µM,K562,88.9%
same,inhibition of growth at 10 µM,T47D,< 30%
same,inhibition of growth at 10 µM,A498,83.7%
same,inhibition of growth at 10 µM,NCI-H322M,58.9%
same,inhibition of growth at 10 µM,ACHN,87.5%
same,inhibition of growth at 10 µM,[13],77.4%
same,inhibition of growth at 10 µM,DU-145,95.1%
same,inhibition of growth at 10 µM,NCI-H23,66.1%
same,inhibition of growth at 10 µM,OVCAR-3,72%
COc1cc(/C=C2\CCCc3c2nc(N)nc3-c2cc(OC)c(OC)c(OC)c2)cc(OC)c1OC,CC50,[1],> 100 µM
same,GI50,[1],1.8 µM
same,TGI,[1],20.8 µM
same,GI50,[2],1.1 µM
same,TGI,[2],2.6 µM
same,CC50,[2],68.3 µM
same,inhibition of growth at 10 µM,[3],74.1%
same,inhibition of growth at 10 µM,SR,99%
same,inhibition of growth at 10 µM,[4],73.1%
same,inhibition of growth at 10 µM,[5],93.2%
same,inhibition of growth at 10 µM,SK-OV-3,92.8%
same,inhibition of growth at 10 µM,SNB-19,38.5%
same,inhibition of growth at 10 µM,MCF7,57%
same,inhibition of growth at 10 µM,PC-3,74.1%
same,inhibition of growth at 10 µM,SNB-75,54.3%
same,inhibition of growth at 10 µM,SK-MEL-28,75.1%
same,inhibition of growth at 10 µM,[6],44%
same,inhibition of growth at 10 µM,MDA-MB-231,71.1%
same,inhibition of growth at 10 µM,[7],63%
same,inhibition of growth at 10 µM,TK-10,< 30%
same,inhibition of growth at 10 µM,HOP-62,82.2%
same,GI50,[8],3.3 µM
same,TGI,[8],> 100 µM
same,CC50,[8],> 100 µM
same,GI50,[9],2.7 µM
same,LC50,[9],> 100 µM
same,TGI,[9],> 100 µM
same,inhibition of growth at 10 µM,[10],96.1%
same,inhibition of growth at 10 µM,[11],65.7%
same,inhibition of growth at 10 µM,SF-268,84.9%
same,GI50,[12],1.7 µM
same,TGI,[12],42.5 µM
same,CC50,[12],> 100 µM
same,inhibition of growth at 10 µM,K562,93.6%
same,inhibition of growth at 10 µM,T47D,72.5%
same,inhibition of growth at 10 µM,A498,99.5%
same,inhibition of growth at 10 µM,NCI-H322M,< 30%
same,inhibition of growth at 10 µM,NCI-H23,88.4%
